ChEMBL document CHEMBL3994591, “Novel ferulic amide derivatives with tertiary amine side chain as acetylcholinesterase and butyrylcholinesterase inhibitors: The influence of carbon spacer length, alkylamine and aromatic group” (Eur J Med Chem, 2017)

What was measured:
[1] = Octanol-water partition coefficient, log P of the compound at pH 7.4 by shake flask method; type: physicochemical
Procedure, shortened: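 Shake flask partition between octanol and PBS (pH 7.4). Mixture shaken at 37 °C overnight, then centrifuged at 2000 rpm for 20 min. Phases analysed by C18 HPLC with methanol-0.1% TEA (85:15, v/v) at 1.0 mL/min and 32 °C, detection at 322 nm. Run in triplicate, log P calculated.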

Homo sapiens = organism: Homo sapiens; assay: Selectivity index, ratio of IC50 for butyrylcholinesterase (unknown origin) to IC50 for acetylcholinesterase (unknown origin)
[2] = Inhibition of carboxylesterase (unknown origin) using 4-nitrophenyl acetate as substrate by UV-Vis spectrophotometer; parameters: species or system Homo sapiens
Procedure, shortened: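 Read-out was 4-nitrophenol released by CaE hydrolysis of 1.0 mmol/L 4-nitrophenyl acetate, measured at 405 nm. Reactions ran in 100 mmol/L potassium phosphate buffer, pH 8.0, at 25 °C. CaE activity was taken as proportional to 4-nitrophenol concentration.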

Cholinesterase = Cholinesterase (Homo sapiens, UniProt P06276); assay: Inhibition of butyrylcholinesterase (unknown origin) using butyrylthiocholine iodide as substrate after 25 mins by Ellmann method
Sequence of Cholinesterase (P06276 whole entry): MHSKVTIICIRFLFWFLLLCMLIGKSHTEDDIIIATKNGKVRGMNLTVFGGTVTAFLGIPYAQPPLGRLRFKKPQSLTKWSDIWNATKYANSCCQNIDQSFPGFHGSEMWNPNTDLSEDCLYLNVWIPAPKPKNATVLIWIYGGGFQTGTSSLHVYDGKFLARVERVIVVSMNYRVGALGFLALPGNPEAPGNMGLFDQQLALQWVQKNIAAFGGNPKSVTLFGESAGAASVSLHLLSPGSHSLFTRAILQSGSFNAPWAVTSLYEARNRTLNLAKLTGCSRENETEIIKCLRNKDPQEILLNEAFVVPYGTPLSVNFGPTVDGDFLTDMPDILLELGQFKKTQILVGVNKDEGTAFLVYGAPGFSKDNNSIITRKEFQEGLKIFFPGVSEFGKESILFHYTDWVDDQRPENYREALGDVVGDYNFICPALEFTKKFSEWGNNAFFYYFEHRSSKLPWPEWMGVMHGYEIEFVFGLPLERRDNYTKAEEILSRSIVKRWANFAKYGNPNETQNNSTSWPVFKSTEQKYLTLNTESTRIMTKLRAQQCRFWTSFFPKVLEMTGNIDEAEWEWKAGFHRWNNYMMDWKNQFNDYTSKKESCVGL
Procedure, shortened: (§1)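 Modified Ellman assay, triplicate. Compounds dissolved in Tween 80, diluted with water to five concentrations. Mix: enzyme […], substrate (acetylthiocholine iodide or butyrylthiocholine iodide) and test compound in phosphoric acid buffer, pH 8.0, 0.1 mol/L. Incubated 25 min at 30 °C, then terminated. IC50 reported as mean ± SD of three experiments.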

Acetylcholinesterase [3] = target: T1, Acetylcholinesterase (Homo sapiens, UniProt P22303); assay: Inhibition of acetylcholinesterase (unknown origin) using acetylthiocholine iodide as substrate after 25 mins by Ellmann method; procedure, shortened: as §1
Acetylcholinesterase [4] = target: T1, Acetylcholinesterase; assay: Potency index, ratio of rivastigmine IC50 to compound IC50 for acetylcholinesterase (unknown origin)
[5] = compound: COc1cc(/C=C/C(=O)Nc2ccccc2)ccc1OCCCCCCN1CCCCC1; assay: Mixed type inhibition of acetylcholinesterase (unknown origin) assessed as Km for substrate at 0.82 uM using acetylthiocholine iodide as substrate by Michaelis-Menten plot analysis (reference value: 5.99 mM); settings: Homo sapiens
[6] = compound: COc1cc(/C=C/C(=O)Nc2ccccc2)ccc1OCCCCCCN1CCCCC1; assay: Mixed type inhibition of acetylcholinesterase (unknown origin) assessed as enzyme Vmax at 0.18 uM using acetylthiocholine iodide as substrate by Michaelis-Menten plot analysis (reference value: 0.027 deltaA/min); settings: Homo sapiens
[7] = compound: COc1cc(/C=C/C(=O)Nc2ccccc2)ccc1OCCCCCCN1CCCCC1; assay: Mixed type inhibition of acetylcholinesterase (unknown origin) assessed as enzyme Vmax at 0.82 uM using acetylthiocholine iodide as substrate by Michaelis-Menten plot analysis (reference value: 0.027 deltaA/min); settings: Homo sapiens
[8] = compound: COc1cc(/C=C/C(=O)Nc2ccccc2)ccc1OCCCCCCN1CCCCC1; assay: Mixed type inhibition of acetylcholinesterase (unknown origin) assessed as Km for substrate at 0.41 uM using acetylthiocholine iodide as substrate by Michaelis-Menten plot analysis (reference value: 5.99 mM); settings: Homo sapiens
[9] = compound: COc1cc(/C=C/C(=O)Nc2ccccc2)ccc1OCCCCCCN1CCCCC1; assay: Mixed type inhibition of acetylcholinesterase (unknown origin) assessed as Km for substrate at 0.18 uM using acetylthiocholine iodide as substrate by Michaelis-Menten plot analysis (reference value: 5.99 mM); settings: Homo sapiens
[10] = compound: COc1cc(/C=C/C(=O)Nc2ccccc2)ccc1OCCCCCCN1CCCCC1; assay: Mixed type inhibition of acetylcholinesterase (unknown origin) assessed as enzyme Vmax at 0.41 uM using acetylthiocholine iodide as substrate by Michaelis-Menten plot analysis (reference value: 0.027 deltaA/min); settings: Homo sapiens

Molecule | logD [1] | Ratio IC50 (Homo sapiens) | IC50 [2] | IC50 (Cholinesterase) | IC50 (Acetylcholinesterase [3]) | Ratio IC50 (Acetylcholinesterase [4]) | Km [5] | Vmax [6] | Vmax [7] | Km [8] | Km [9] | Vmax [10]
COc1cc(/C=C/C(=O)Nc2ccccc2)ccc1OCCCCCN1CCCC1 | 1.64 | 0.77 | > 500 µM | 4.78 µM | 6.21 µM |  |  |  |  |  |  | 
COc1cc(/C=C/C(=O)Nc2ccccc2)ccc1OCCN1CCCC1 | 1.54 | 0.36 | > 500 µM | 12.7 µM | 35.1 µM |  |  |  |  |  |  | 
CCN(C)C(=O)Oc1cccc([C@H](C)N(C)C)c1 [RIVASTIGMINE] | 1.68 |  | 31.1 µM |  |  |  |  |  |  |  |  | 
CCN(CC)CCCCCOc1ccc(/C=C/C(=O)Nc2ccccc2)cc1OC | 1.63 | 1.17 | > 500 µM | 22.1 µM | 19 µM |  |  |  |  |  |  | 
CCOC(=O)/C=C/c1ccc(OCCCCCCN2CCCCC2)c(OC)c1 | 1.81 | 15.8 | > 500 µM | 41.8 µM | 2.65 µM |  |  |  |  |  |  | 
CCN(CC)CCCCCCCCOc1ccc(/C=C/C(=O)O)cc1OC | 1.51 | 95.1 | > 500 µM | 302 µM | 3.18 µM |  |  |  |  |  |  | 
CCOC(=O)/C=C/c1ccc(OCCCCCCN(CC)CC)c(OC)c1 | 1.8 | 5.87 | > 500 µM | 11.4 µM | 1.94 µM |  |  |  |  |  |  | 
CCOC(=O)/C=C/c1ccc(OCCCCCCCCN(CC)CC)c(OC)c1 | 1.98 | 8.37 | > 500 µM | 13 µM | 1.56 µM |  |  |  |  |  |  | 
CCN(CC)CCCCCCOc1ccc(/C=C/C(=O)O)cc1OC | 1.29 | 98.6 | > 500 µM | 263 µM | 2.67 µM |  |  |  |  |  |  | 
CCN(CC)CCOc1ccc(/C=C/C(=O)Nc2ccccc2)cc1OC | 1.53 | 0.28 | > 500 µM | 11.5 µM | 41.1 µM |  |  |  |  |  |  | 
COc1cc(/C=C/C(=O)Nc2ccccc2)ccc1OCCCCN1CCCCC1 | 1.61 | 0.8 | > 500 µM | 5.69 µM | 7.14 µM |  |  |  |  |  |  | 
COc1cc(/C=C/C(=O)Nc2ccccc2)ccc1OCCN(C)C | 1.5 | 1 | > 500 µM | 23.3 µM | 23.2 µM |  |  |  |  |  |  | 
COc1cc(/C=C/C(=O)Nc2ccccc2)ccc1OCCCCCCCCN1CCCC1 | 1.78 | 1.38 | > 500 µM | 4.03 µM | 2.91 µM |  |  |  |  |  |  | 
COc1cc(/C=C/C(=O)O)ccc1OCCCCCCN1CCCCC1 | 1.32 | 3.2 | > 500 µM | 146 µM | 45.6 µM |  |  |  |  |  |  | 
CCN(CC)CCCCCCOc1ccc(/C=C/C(=O)Nc2ccccc2)cc1OC | 1.7 | 2.66 | > 500 µM | 4.86 µM | 1.83 µM |  |  |  |  |  |  | 
COc1cc(/C=C/C(=O)Nc2ccccc2)ccc1OCCCN(C)C | 1.55 | 0.59 | > 500 µM | 20 µM | 33.9 µM |  |  |  |  |  |  | 
COc1cc(/C=C/C(=O)Nc2ccccc2)ccc1OCCCCCCN(C)C | 1.69 | 0.8 | > 500 µM | 6.72 µM | 8.4 µM |  |  |  |  |  |  | 
COc1cc(/C=C/C(=O)Nc2ccccc2)ccc1OCCN1CCCCC1 | 1.56 | 0.12 | > 500 µM | 2.34 µM | 19.4 µM |  |  |  |  |  |  | 
COc1cc(/C=C/C(=O)Nc2ccccc2)ccc1OCCCN1CCCC1 | 1.57 | 0.38 | > 500 µM | 14.2 µM | 37.1 µM |  |  |  |  |  |  | 

Molecule | logD [1] | Ratio IC50 (Homo sapiens) | IC50 [2] | IC50 (Cholinesterase) | IC50 (Acetylcholinesterase [3]) | Ratio IC50 (Acetylcholinesterase [4]) | Km [5] | Vmax [6] | Vmax [7] | Km [8] | Km [9] | Vmax [10]
COc1cc(/C=C/C(=O)Nc2ccccc2)ccc1OCCCCCCCCCCN1CCCC1 | 1.86 | 0.22 | > 500 µM | 2.99 µM | 13.5 µM |  |  |  |  |  |  | 
COc1cc(/C=C/C(=O)Nc2ccccc2)ccc1OCCCCN1CCCC1 | 1.6 | 0.16 | > 500 µM | 3.83 µM | 24.4 µM |  |  |  |  |  |  | 
COc1cc(/C=C/C(=O)Nc2ccccc2)ccc1OCCCN1CCCCC1 | 1.58 | 0.33 | > 500 µM | 4.78 µM | 14.5 µM |  |  |  |  |  |  | 
COc1cc(/C=C/C(=O)Nc2ccccc2)ccc1OCCCCCN(C)C | 1.61 | 0.37 | > 500 µM | 12.1 µM | 33 µM |  |  |  |  |  |  | 
COc1cc(/C=C/C(=O)Nc2ccccc2)ccc1OCCCCCCCCN1CCCCC1 | 1.79 | 1.32 | > 500 µM | 5.45 µM | 4.12 µM |  |  |  |  |  |  | 
COc1cc(/C=C/C(=O)Nc2ccccc2)ccc1O | 1.42 |  | > 500 µM | > 500 µM | > 500 µM |  |  |  |  |  |  | 
COc1cc(/C=C/C(=O)Nc2ccccc2)ccc1OCCCCCN1CCCCC1 | 1.65 | 1.23 | > 500 µM | 5.9 µM | 4.8 µM |  |  |  |  |  |  | 
CCN(CC)CCCCOc1ccc(/C=C/C(=O)Nc2ccccc2)cc1OC | 1.59 | 0.6 | > 500 µM | 25.1 µM | 41.6 µM |  |  |  |  |  |  | 
CCOC(=O)/C=C/c1ccc(OCCCCCCN2CCCC2)c(OC)c1 | 1.82 | 74.6 | > 500 µM | 377 µM | 5.05 µM |  |  |  |  |  |  | 
CCN(CC)CCCOc1ccc(/C=C/C(=O)Nc2ccccc2)cc1OC | 1.57 | 0.71 | > 500 µM | 16.9 µM | 23.7 µM |  |  |  |  |  |  | 
COc1cc(/C=C/C(=O)Nc2ccccc2)ccc1OCCCCN(C)C | 1.57 | 0.26 | > 500 µM | 25.9 µM | 100 µM |  |  |  |  |  |  | 
CCN(CC)CCCCCCCCCCOc1ccc(/C=C/C(=O)Nc2ccccc2)cc1OC | 1.83 | 0.57 | > 500 µM | 8.47 µM | 14.9 µM |  |  |  |  |  |  | 
COc1cc(/C=C/C(=O)O)ccc1OCCCCCCN1CCCC1 | 1.29 | 4.1 | > 500 µM | 287 µM | 69.9 µM |  |  |  |  |  |  | 
COc1cc(/C=C/C(=O)Nc2ccccc2)ccc1OCCCCCCN1CCCC1 | 1.76 | 2.01 | > 500 µM | 2.23 µM | 1.11 µM | 9 |  |  |  |  |  | 
COc1cc(/C=C/C(=O)Nc2ccccc2)ccc1OCCCCCCCCN(C)C | 1.74 | 1.16 | > 500 µM | 10.4 µM | 8.95 µM |  |  |  |  |  |  | 
CCN(CC)CCCCCCCCOc1ccc(/C=C/C(=O)Nc2ccccc2)cc1OC | 1.75 | 2.93 | > 500 µM | 3.98 µM | 1.36 µM |  |  |  |  |  |  | 
COc1cc(/C=C/C(=O)Nc2ccccc2)ccc1OCCCCCCCCCCN(C)C | 1.8 | 2.07 | > 500 µM | 20.6 µM | 9.93 µM |  |  |  |  |  |  | 
COc1cc(/C=C/C(=O)Nc2ccccc2)ccc1OCCCCCCCCCCN1CCCCC1 | 1.83 | 0.44 | > 500 µM | 4.84 µM | 11.1 µM |  |  |  |  |  |  | 
Acetylcholinesterase (Homo sapiens), P22303 (protein) MRPPQCLLHTPSLASPLLLLLLWLLGGGVGAEGREDAELLVTVRGGRLRGIRLKTPGGPVSAFLGIPFAEPPMGPRRFLPPEPKQPWSGVVDATTFQSVCYQYVDTLYPGFEGTEMWNPNRELSEDCLYLNVWTPYPRPTSPTPVLVWIYGGGFYSGASSLDVYDGRFLVQAERTVLVSMNYRVGAFGFLALPGSREAPGNVGLLDQRLALQWVQENVAAFGGDPTSVTLFGESAGAASVGMHLLSPPSRGLFHRAVLQSGAPNGPWATVGMGEARRRATQLAHLVGCPPGGTGGNDTELVACLRTRPAQVLVNHEWHVLPQESVFRFSFVPVVDGDFLSDTPEALINAGDFHGLQVLVGVVKDEGSYFLVYGAPGFSKDNESLISRAEFLAGVRVGVPQVSDLAAEAVVLHYTDWLHPEDPARLREALSDVVGDHNVVCPVAQLAGRLAAQGARVYAYVFEHRASTLSWPLWMGVPHGYEIEFIFGIPLDPSRNYTAEEKIFAQRLMRYWANFARTGDPNEPRDPKAPQWPPYTAGAQQYVSLDLRPLEVRRGLRAQACAFWNRFLPKLLSATDTLDEAERQWKAEFHRWSSYMVHWKNQFDHYSKQDRCSDL |  |  |  |  |  |  | 8.85 mM | 0.023 deltaA/min | 0.015 deltaA/min | 7.71 mM | 6.69 mM | 0.019 deltaA/min
